# NALP1 inh = NALP1 inhibition; S. cerevisiae NALP1/ASC/caspase-1 growth, X-gal OD620, 72 h; inhibition, % at 10 µM; 280,000 compounds, 0.61% hits; in the data active = inhibition mostly above about 24%, no sharp cut-off; inactive = mostly below about 32%
# ALR inh = human ALR oxidase inhibition via reduced H2O2; P55789; purified ALR, DTT oxidation, H2O2 HRP-luminol luminescence; inhibition, % (test concentration not listed); 290,000 compounds, 3.8% hits;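 active = mean replicate inhibition above about 79%, with every replicate also reaching it, limit read from the data; inconclusive = only one of the two criteria met; inactive = mean below limit and not every replicate reaching it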
# Target sequence (P55789 whole entry, looked up): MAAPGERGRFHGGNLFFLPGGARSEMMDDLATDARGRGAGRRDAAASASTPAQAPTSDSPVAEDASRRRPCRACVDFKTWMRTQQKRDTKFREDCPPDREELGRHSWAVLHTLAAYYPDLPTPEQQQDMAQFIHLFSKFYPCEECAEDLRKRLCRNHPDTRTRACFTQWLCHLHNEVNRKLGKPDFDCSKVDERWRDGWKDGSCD
# NALP3 yeast inh = inhibitors of NALP3 inflammasome in yeast; inhibition, % at 10 µM; 330,000 compounds, 0.39% hits; Yeast reconstituted NLRP3/ASC/caspase-1, beta-gal luminescence, 24 h; AID 2825;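 active = inhibition of 50% or more; inactive = inhibition below 50%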;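 also: plate controls were induced DMSO wells for no effect and uninduced yeast grown without galactose for full effect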
# Calb FLC = affects C. albicans growth with fluconazole; C. albicans CaCi-2 + fluconazole, Alamar Blue growth, 48 h; growth inhibition, % (no concentration beside the values); 300,000 compounds, 0.57% hits; AID 1979;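 active = growth inhibition above about 58% in most replicates, limit read from the data, passing the limit was not always enough; inconclusive = exactly half the replicates above a set limit; inactive = most replicates below a set limit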;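 also: all wells also contain fluconazole at 8 µg/ml as a sub-toxic cotreatment; 0% = median of DMSO wells and 100% = median of geldanamycin control wells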
# ATG4B inh = inhibitors of human ATG4B cysteine protease; Q9Y4P1; ATG4B cleavage of LC3-PLA2, NBD-HPC fluorescence, 1 h; inhibition, % at 8.33 µM; 340,000 compounds, 0.51% hits; AID 504462; in the data active = inhibition above about 40%
# Target sequence (Q9Y4P1 whole entry, looked up): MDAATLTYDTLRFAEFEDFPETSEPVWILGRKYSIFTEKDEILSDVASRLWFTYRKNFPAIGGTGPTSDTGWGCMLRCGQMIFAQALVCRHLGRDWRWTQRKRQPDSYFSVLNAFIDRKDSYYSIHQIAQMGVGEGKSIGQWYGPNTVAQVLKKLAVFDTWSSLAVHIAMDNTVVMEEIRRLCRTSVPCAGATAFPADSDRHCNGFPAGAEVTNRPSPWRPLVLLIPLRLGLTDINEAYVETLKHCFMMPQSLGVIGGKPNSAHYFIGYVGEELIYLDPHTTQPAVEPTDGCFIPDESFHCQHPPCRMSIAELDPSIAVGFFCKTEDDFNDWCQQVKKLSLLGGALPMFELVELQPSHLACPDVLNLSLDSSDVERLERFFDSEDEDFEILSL
# UCH37 DUB inh = human UCH37 deubiquitinating enzyme inhibition. inhibition, % (test concentration not listed). 330,000 compounds, 0.33% hits. purified proteasome/UCH37, Ub-AMC cleavage fluorescence;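 active = mean inhibition over replicate wells above about 20%, limit read from the data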;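 also: 0% = compound-free wells with enzyme and 100% = wells lacking proteasome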
#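 assay system = human UCH37 enzyme supplied as purified proteasome complex | amount = proteasome at 0.15 nM in the dispensed enzyme solution | schedule = 30 min compound-proteasome preincubation then 25 min substrate reaction, room temperature | measured by = fluorescence, ex 355 nm, em 460 nm | benchmarks = no-proteasome wells (full inhibition) and compound-free wells (no inhibition)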
# * marks the source's active call; other numbers are inactive results; ? = inconclusive; · = no result given. In the library only some 4.8% were active in any assay of this set; here they are far more common.
SMILES,NALP1 inh,ALR inh,NALP3 yeast inh,Calb FLC,ATG4B inh,UCH37 DUB inh
COc1ccc(C=NNC(=S)Nc2ccccc2)cc1COc1ccccc1F,·,·,·,·,·,2
CCn1c(C)nc2c(=O)oc3ccccc3c21,-2,4,-9,-13,8,4
Clc1ccc2c(c1)C(c1cccs1)=NNC(c1cccnc1)=N2,-12,0,8,90*,11,4
O=C(CSc1nc2ccccc2[nH]1)N=Nc1c(O)[nH]c2ccccc12,13,96*,-6,-5,5,7
CCOc1ccc2nc(NC(=S)N(C)C)sc2c1,-11,26,36,104*,-5,5
CN(C)c1ccnc(Oc2ccc(Cl)cc2)c1C#N,16*,0,35,0,14,1
Cc1ccc(N=N/C(=C\O)C(=O)c2ccc(Cl)cc2)cc1,14,3,8,-4,10,1
CCOc1ccccc1C=NNc1ccccc1[N+](=O)[O-],·,·,·,·,·,3
COC(=O)CSc1cc(SCC(=O)OC)c(C#N)c(SCC(=O)OC)c1,6,-8,5,-1,-6,0
Cc1c([N+](=O)[O-])cc(N2C(=O)C=CC2=O)cc1[N+](=O)[O-],·,·,·,·,-6,5
N/N=C(\c1ccccc1)c1cc(Cl)ccc1N,11,14,26,-3,-2,·
COc1ccc(NCC(=O)NN=Cc2cc([N+](=O)[O-])ccc2N2CCCC2)cc1,·,·,·,·,·,9
O=C(COC(=O)CSc1ccc([N+](=O)[O-])cc1)NC1CCCCCCC1,·,-9,-5,·,4,5
CC(=O)c1ccc2c(c1)N(CCCN(C)C)c1ccccc1S2,·,·,·,·,-1,·
CC(C)Cn1c(N)c(C(=O)CCl)c(=O)n(C)c1=O,12,98*,11,2,-5,1
COc1ccc(C=NNC(=O)c2cccc(Br)c2)c(OC)c1,·,·,·,·,·,-5
CC(=O)c1cn(CC(=O)Nc2ccc(C)cc2)c2ccccc12,4,·,7,-2,6,20*
CC(C)=C(NC(=O)c1ccccc1)C(=O)N/N=C/c1ccc(O)cc1,9,99*,21,34,-12,·
COc1cc2sc3cc(NCCCN4CCOCC4)ccc3c(=O)c2cc1OC,·,99*,12,·,-17,-94
COc1ccc(C=Nn2cc(-c3ccc(OC)cc3)nc2N)cc1,·,·,·,·,·,3
Cc1ccsc1/C=N/N1CCN(c2ccccn2)CC1,-3,99*,36,1,0,·
O=C1CCC/C(=N/NC(=O)c2sc3ccccc3c2Cl)C1,·,98*,-16,4,-16,·
CCCCCCCCN1[C@@H](CC(=O)O)c2cc(C(F)(F)F)ccc2S1(=O)=O,·,98*,8,-9,2,1
COc1cc(/C=C2\NC(=S)N(C)C2=O)ccc1O,8,99*,28,10,-6,9
Cc1cc(C)n2nc(SCC(=O)Nc3ccc(F)cc3)nc2n1,-1,-3,6,-3,5,4
SMILES,NALP1 inh,ALR inh,NALP3 yeast inh,Calb FLC,ATG4B inh,UCH37 DUB inh
CCS(=O)(=O)N1CCN=C1SCc1ccccc1,2,-5,12,11,-6,7
COc1ccc(C(CC(=O)c2ccc(C)cc2)C(C#N)C#N)cc1OC (centres undefined),16,51,25,-1,0,8
COc1cccc(-c2nc(CS(=O)(=O)CC(=O)N3CCN(C4CCCCC4)CC3)c(C)o2)c1,26,99*,0,0,-13,1
COc1ccc(NC2CCCN(C(=O)c3cccc(N(C)C)c3)C2)cc1 (centres undefined),-1,·,10,-3,-4,1
Cc1ccc(NC(=O)N/C=C/c2ccco2)c(C)c1,32,64,6,0,5,-1
CCOc1ccc(C=NOCC(=O)NCc2cccs2)cc1,·,·,·,·,·,-2
CC(=NNC(=O)C1CCCC1)c1ccc(C(C)C)cc1,·,·,·,·,·,3
Cn1cc([N+](=O)[O-])c(C(=O)NN=Cc2ccncc2)n1,·,·,·,·,·,1
O=C(CCN1CCN(C(c2ccccc2)c2ccccc2)CC1)N/N=C/c1ccc(O)cc1O,6,29,22,-3,-14,·
OCCN1CCN(C(=S)NC2CCCC2)CC1,4,·,-1,88*,1,2
CC(C)(C)C1CCC(OC(=O)C[N+]2(C)CCCCC2)CC1 (centres undefined),1,-5,20,79*,-2,8
COc1cc(/C=N/NC(=O)c2ccc(Cn3cc([N+](=O)[O-])cn3)o2)cc(Br)c1O,-4,96*,15,12,-8,·
O=C(c1c[nH]c2ccccc12)C(Cl)c1ccccc1 (centres undefined),45*,3,33,7,0,·
CCCN1CCN(CCCNC(=O)c2cc3c(=O)[nH]c4ccccc4c3s2)CC1,25*,-5,16,7,-12,-197
CSc1ccccc1C(=O)N1CCN(c2cccc(Cl)c2)CC1,-9,6,1,2,-10,1
CCOC(=O)COn1c(=O)c(=O)n(O)c2ccccc21,32,100*,15,1,1,7
CCOC(=O)/C=C/S(=O)(=O)c1ccc(NC(C)=O)cc1,6,98*,4,-5,-4,5
COc1ccc(Nc2nc3ccccc3c(=O)s2)c(OC)c1,-22,0,23,-2,-5,2
COc1cccc(N=Nc2ccc3cccnc3c2O)c1,18,·,31,86*,1,3
O=C(CNCC1CCCO1)Nc1ccccc1N1CCOCC1 (centres undefined),-1,-6,-3,4,-8,2
O=C(NN=Cc1ccc(-c2ccc(Cl)c(C(=O)O)c2)o1)c1cc2c(ccc3ccccc32)o1,·,·,·,·,·,-208
O=C(CSc1cccc[n+]1[O-])c1cc(Cl)ccc1Cl,0,48,3,100*,-11,3
Cc1ccc(N2CC(C(=O)NN=Cc3c(F)cccc3Cl)CC2=O)cc1 (centres undefined),·,·,·,·,·,4
COc1ccc(/C=C2\C(=N)N3N=C(CC(=O)N4CCCCC4)SC3=NC2=O)cc1,9,80*,1,7,23,9
COc1cc(/C=N/NC(=O)c2cccc(NC(=O)c3ccccc3Cl)c2)ccc1O,-11,88*,4,8,-14,·
O=C(Nc1ccc(Cl)cc1)Nc1nnc(SCc2ccc(Cl)cc2)s1,29,2,-14,-10,11,·
CN(C)c1ccc(Nc2nc(-c3cccnc3)cs2)cc1,3,95*,17,4,12,0
COc1ccc(C=NNC(=O)c2cccnc2)cc1COc1ccc([N+](=O)[O-])cc1,·,·,·,·,·,2
CC(=NNC(=S)Nc1ccc(F)cc1)c1ccc2c(c1)OCCO2,·,·,·,·,·,3
S=c1nc(-c2cccc(Br)c2)[nH][nH]1,-16,99*,3,3,7,2

# Assay outcomes deposited in PubChem by several laboratories.
